Source: ChEMBL document CHEMBL3091377, “Small molecule fusion inhibitors: design, synthesis and biological evaluation of (Z)-3-(5-(3-benzyl-4-oxo-2-thioxothiazolidinylidene)methyl)-N-(3-carboxy-4-hydroxy)phenyl-2,5-dimethylpyrroles and related derivatives targeting HIV-1 gp41” (Bioorg Med Chem, 2013)
Calls of active or inactive are those of the source. The rule behind the calls is not given here.

Key:
[1] = (§1) Inhibition of HIV-1 gp41-mediated 6-helix bundle formation after 30 mins by sandwich ELISA; set-up: species or system Human immunodeficiency virus 1
How it was run: (§2)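 Peptide N36 (2 µM) preincubated with compound at graded concentrations, 37 °C, 30 min. C34 (2 µM) then added and incubated a further 30 min at 37 °C. Mixture captured on wells coated with rabbit IgG against gp41 six-helix bundle (10 µg/mL); A450 read. Percent inhibition versus no-compound control; IC50 calculated; triplicate.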

[2] = Selectivity index, ratio of CC50 for human MT2 cells to EC50 for HIV1 3B; format: toxicity, cell-based; details: read-out: Ratio CC50/EC50
How it was run: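 Selectivity index calculated as CC50 (XTT, MT-2 cells, 4 days) divided by EC50 (p24 inhibition in HIV-1 IIIB-infected MT-2 cells).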

[3] = Cytotoxicity against human MT2 cells after 4 days by XTT assay; format: cell-based
How it was run: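 XTT assay on MT-2 cells (5 × 10^5/mL mixed with equal volume of compound at graded concentrations). Incubated 4 days, then XTT (1 mg/mL) containing 0.02 µM phenazine methosulphate added. A450 read after 4 h; CC50 calculated as concentration giving 50% cytotoxicity.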

[4] = tested on: Human immunodeficiency virus 1; assay: Antiviral activity against HIV1 3B infected in human MT2 cells assessed as inhibition of p24 antigen production after 4 days by ELISA; format: functional, organism-based; details: Human immunodeficiency virus 1, 3B, MT2, 96 h
How it was run: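 MT-2 cells (1 × 10^4) infected with HIV-1 IIIB at 100 TCID50 in RPMI 1640 with 10% serum (printed "PBS"), compound at graded concentrations overnight. Supernatant then replaced with compound-free medium. Day 4: supernatant lysed in equal volume 5% Triton X-100, p24 quantified by sandwich ELISA against recombinant p24 standard curve. Triplicate; EC50 from percent inhibition.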

[5] = tested on: Human immunodeficiency virus 1; assay: Antiviral activity against enfuvirtide-resistant HIV-1 NL4-3 harboring gp41 (36G)V38A/N42T mutation infected in human MT2 cells assessed as inhibition of p24 antigen production after 4 days by ELISA; format: functional, organism-based
How it was run: (§3)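 1 × 10^4 MT-2 cells infected with virus (100 TCID50) in RPMI 1640 with 10% serum, with or without compound at graded concentrations, overnight. Supernatant then replaced with compound-free medium. Day 4 supernatant lysed with 5% Triton X-100. p24 quantified by HIVIG-capture sandwich ELISA with recombinant p24 standard curve, A450. IC50 by CalcuSyn, triplicate, mean ± SD.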

[6] = tested on: Human immunodeficiency virus 1; assay: Antiviral activity against enfuvirtide-resistant HIV-1 NL4-3 harboring gp41 (36G)V38E/N42S mutation infected in human MT2 cells assessed as inhibition of p24 antigen production after 4 days by ELISA; format: functional, organism-based; how it was run: as §3
[7] = tested on: Human immunodeficiency virus 1; assay: Antiviral activity against enfuvirtide-resistant HIV-1 NL4-3 harboring gp41 (36G)N42T/N43K mutation infected in human MT2 cells assessed as inhibition of p24 antigen production after 4 days by ELISA; format: functional, organism-based; how it was run: as §3
[8] = tested on: Human immunodeficiency virus 1; assay: Antiviral activity against enfuvirtide-resistant HIV-1 NL4-3 harboring gp41 (36G)V38A mutation infected in human MT2 cells assessed as inhibition of p24 antigen production after 4 days by ELISA; format: functional, organism-based; how it was run: as §3
[9] = tested on: Human immunodeficiency virus 1; assay: Antiviral activity against enfuvirtide-resistant HIV-1 NL4-3 harboring gp41 (36G)V38A/N42D mutation infected in human MT2 cells assessed as inhibition of p24 antigen production after 4 days by ELISA; format: functional, organism-based; how it was run: as §3
[10] = tested on: Human immunodeficiency virus 1; assay: Antiviral activity against enfuvirtide-sensitive HIV-1 NL4-3 harboring gp41 (36G)N42S mutation infected in human MT2 cells assessed as inhibition of p24 antigen production after 4 days by ELISA; format: functional, organism-based; how it was run: as §3
[11] = tested on: Human immunodeficiency virus 1; assay: Ratio of IC50 for enfuvirtide-resistant HIV-1 NL4-3 harboring gp41 (36G)V38A/N42T mutation to IC50 for enfuvirtide-sensitive HIV-1 NL4-3 harboring gp41 (36G)N42S mutation; format: functional
How it was run: (§4)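 MT-2 cells (1 × 10^4) were infected overnight in RPMI 1640 with 100 TCID50 of the NL4-3 (36G) N42S or mutant strain, with graded compound. Medium was then replaced without compound. On day 4, supernatant was lysed in 5% Triton X-100 and p24 measured by HIVIG-capture ELISA (A450, recombinant p24 standard). IC50 was taken from triplicates, and the ratio was mutant IC50 over N42S IC50.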

[12] = tested on: Human immunodeficiency virus 1; assay: Ratio of IC50 for enfuvirtide-resistant HIV-1 NL4-3 harboring gp41 (36G)V38E/N42S mutation to IC50 for enfuvirtide-sensitive HIV-1 NL4-3 harboring gp41 (36G)N42S mutation; format: functional; how it was run: as §4
[13] = tested on: Human immunodeficiency virus 1; assay: Ratio of IC50 for enfuvirtide-resistant HIV-1 NL4-3 harboring gp41 (36G)N42T/N43K mutation to IC50 for enfuvirtide-sensitive HIV-1 NL4-3 harboring gp41 (36G)N42S mutation; format: functional; how it was run: as §4
[14] = tested on: Human immunodeficiency virus 1; assay: Ratio of IC50 for enfuvirtide-resistant HIV-1 NL4-3 harboring gp41 (36G)V38A mutation to IC50 for enfuvirtide-sensitive HIV-1 NL4-3 harboring gp41 (36G)N42S mutation; format: functional; how it was run: as §4
[15] = tested on: Human immunodeficiency virus 1; assay: Ratio of IC50 for enfuvirtide-resistant HIV-1 NL4-3 harboring gp41 (36G)V38A/N42D mutation to IC50 for enfuvirtide-sensitive HIV-1 NL4-3 harboring gp41 (36G)N42S mutation; format: functional; how it was run: as §4
[16] = tested on: Human immunodeficiency virus 1; assay: as §1; how it was run: as §2

Compound | IC50 [1] [µM] | selectivity ratio [2] | CC50 at 96 h [3] [µM] | EC50 [4] [µM] | other results
Cc1cc(/C=C2\SC(=S)N(Cc3ccc(C(F)(F)F)cc3)C2=O)c(C)n1-c1ccc(O)c(C(=O)O)c1 | 18.8 | 2.7 | 45.9 | 17.2 | –
Cc1cc(/C=C2\SC(=S)N(CCc3ccccc3)C2=O)c(C)n1-c1ccc(O)c(C(=O)O)c1 | 12.5 | 4.2 | 26 | 6.2 | –
COC(=O)c1cccc(CN2C(=O)/C(=C/c3cc(C)n(-c4ccc(O)c(C(=O)O)c4)c3C)SC2=S)c1 | 1.8 | 128 | 38.5 | 0.3 | IC50 [5]: 2.82 µM; IC50 [6]: 3.37 µM; IC50 [7]: 2.02 µM; IC50 [8]: 1.74 µM; IC50 [9]: 0.725 µM; IC50 [10]: 2.22 µM
Cc1cc(/C=C2\SC(=S)N(Cc3cccc(C(=O)O)c3)C2=O)c(C)n1-c1ccc(O)c(C(=O)O)c1 | 20.8 | > 8.3 | > 100 | 12.1 | –
enfuvirtide | – | – | – | – | Ratio IC50 [11]: >20; Ratio IC50 [12]: >20; Ratio IC50 [13]: >20; Ratio IC50 [14]: >20; Ratio IC50 [15]: >20; IC50 [5]: 1.66 µM; IC50 [6]: > 2 µM; IC50 [7]: > 2 µM; IC50 [8]: > 2 µM; IC50 [9]: 1.54 µM; IC50 [10]: 0.077 µM
COC(=O)c1ccc(CN2C(=O)/C(=C/c3cc(C)n(-c4ccc(O)c(C(=O)O)c4)c3C)SC2=S)cc1 | 1.8 | 24.6 | 36.9 | 1.5 | IC50 [5]: 1.67 µM; IC50 [6]: 2.75 µM; IC50 [7]: 2.3 µM; IC50 [8]: 4.85 µM; IC50 [9]: 2.2 µM; IC50 [10]: 2.01 µM
Cc1cc(/C=C2\SC(=S)N(Cc3ccccc3Br)C2=O)c(C)n1-c1ccc(O)c(C(=O)O)c1 | – | 0.6 | 25.7 | 41.1 | –
Cc1ccc(C)n1-c1ccc(O)c(C(=O)O)c1 | 37.4 | 191 | – | 0.7 | –
COc1ccc(CN2C(=O)/C(=C/c3cc(C)n(-c4ccc(O)c(C(=O)O)c4)c3C)SC2=S)cc1 | 0.9 | 3.8 | 75.3 | 19.8 | –
Cc1cc(/C=C2\SC(=S)N(Cc3cccc(C(F)(F)F)c3)C2=O)c(C)n1-c1ccc(O)c(C(=O)O)c1 | 9.2 | 6.7 | 26.3 | 3.9 | –
Cc1cc(/C=C2\SC(=S)N(Cc3ccc(C(=O)O)cc3)C2=O)c(C)n1-c1ccc(O)c(C(=O)O)c1 | 68 | 14.7 | 105 | 7.1 | –
Cc1cc(/C=C2\SC(=S)N(Cc3ccccc3)C2=O)c(C)n1-c1cccc(C(=O)O)c1 | 45.7 | 5.5 | 83.4 | 15.3 | –
Cc1cc(/C=C2\SC(=S)N(Cc3ccccc3C(F)(F)F)C2=O)c(C)n1-c1ccc(O)c(C(=O)O)c1 | 22.6 | 1 | 28.8 | 29.1 | –
Cc1cc(/C=C2\SC(=S)N(c3ccccc3)C2=O)c(C)n1-c1ccc(O)c(C(=O)O)c1 | – | > 2.8 | > 100 | 35.6 | inhibition [16]: inactive
Cc1cc(/C=C2\SC(=S)N(Cc3cccc(Br)c3)C2=O)c(C)n1-c1ccc(O)c(C(=O)O)c1 | 7.8 | 1.5 | 48.2 | 32.4 | –
Cc1cc(/C=C2\SC(=S)N(Cc3ccc(Br)cc3)C2=O)c(C)n1-c1ccc(O)c(C(=O)O)c1 | 10.3 | 2.2 | 94.4 | 42.7 | –
COc1cccc(CN2C(=O)/C(=C/c3cc(C)n(-c4ccc(O)c(C(=O)O)c4)c3C)SC2=S)c1 | 2.1 | 4.4 | 102 | 23.5 | –
Cc1cc(/C=C2\SC(=S)N(Cc3ccccc3)C2=O)c(C)n1-c1ccc(O)c(C(=O)O)c1 | 11.9 | 50.2 | 159 | 3.2 | –
Cc1cc(/C=C2\SC(=S)N(Cc3ccccc3)C2=O)c(C)n1-c1ccc(Cl)c(C(=O)O)c1 | 34.3 | 3.6 | 68.3 | 19.1 | –
Cc1cc(/C=C2\SC(=S)N(Cc3ccc(C(C)(C)C)cc3)C2=O)c(C)n1-c1ccc(O)c(C(=O)O)c1 | 2.6 | 61.3 | 55.2 | 0.9 | IC50 [5]: 1.78 µM; IC50 [6]: 2.67 µM; IC50 [7]: 1.96 µM; IC50 [8]: 4.25 µM; IC50 [9]: 2.02 µM; IC50 [10]: 0.473 µM
